The structures appear in SMILES notation. In brackets after ≈: the same amount, converted by molar mass.

In one assay the test system is Saccharomyces cerevisiae. Nature of the assay: Antifungal activity against Saccharomyces cerevisiae after 24 hrs by NCCLS two fold broth microdilution method. The class given is functional. The essentials: (§1)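 Two-fold serial microdilution following NCCLS. A spore suspension in sterile distilled water was prepared from one-day-old cultures grown on Sabouraud agar and adjusted to a final 1–5 × 10^3 spores/mL. DMSO stocks were diluted in RPMI 1640 to eleven concentrations (0.5–512 µg/mL), inoculated and held at 35 °C for 24 h. Growth was read visually and spectrophotometrically, MIC was the lowest concentration with complete inhibition, and runs were in triplicate.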
In general terms: Broth dilution looks for growth in wells or tubes with falling amounts of substance.

Assay [1] deals with Staphylococcus aureus. Nature of the assay: Antibacterial activity against methicillin-resistant Staphylococcus aureus N315 after 24 hrs by NCCLS two fold broth microdilution method. The following applies: N315, 24 h. It is filed as functional. The method in brief: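 Two-fold serial broth microdilution per NCCLS. Chloromycin and norfloxacin as reference drugs; DMSO with inoculum, no drug, as solvent control. Incubation 37 °C for 24 h. Growth read visually and spectrophotometrically. MIC is the lowest concentration completely inhibiting growth; triplicate.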

Another assay concerns Micrococcus luteus. In words: Antibacterial activity against Micrococcus luteus ATCC 4698 after 24 hrs by NCCLS two fold broth microdilution method. The class given is functional. To be noted: NCTC 2665, 24 h. The essentials:
(§2)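 Two-fold serial broth microdilution in 96-well plates following NCCLS. Compounds were dissolved in DMSO as stocks, then diluted in Mueller–Hinton broth to final concentrations of 0.5–512 µg/mL. Plates were inoculated and incubated at 37 °C for 24 h, with growth read visually and spectrophotometrically. MIC was taken as the lowest concentration giving complete growth inhibition. Run in triplicate, with a DMSO-plus-inoculum solvent control.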

In the next assay the test system is Bacillus. In words: Antibacterial activity against Bacillus proteus ATCC 13315 after 24 hrs by NCCLS two fold broth microdilution method. The class given is functional. The following applies: ATCC 13315, 24 h. The essentials: as §2
The test system of another assay is Pseudomonas aeruginosa. Nature of the assay: Antibacterial activity against Pseudomonas aeruginosa ATCC 27853 after 24 hrs by NCCLS two fold broth microdilution method. It is filed as functional. To be noted: ATCC 27853, 24 h. The method in brief: (§3)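 Two-fold serial broth microdilution in 96-well plates following NCCLS. Plates were inoculated and incubated at 37 °C for 24 h, with growth read visually and spectrophotometrically. MIC was taken as the lowest concentration giving complete growth inhibition. Run in triplicate, with a DMSO-plus-inoculum solvent control.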

For another assay, the system named is Salmonella typhi. In words: Antibacterial activity against Bacillus typhi after 24 hrs by NCCLS two fold broth microdilution method. To be noted: Salmonella enterica. It is filed as functional, Salmonella enterica subsp. enterica serovar Typhi. The method in brief: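 Two-fold serial broth microdilution per NCCLS. DMSO stocks diluted in Mueller–Hinton broth to 512, 256, 128, 64, 32, 16, 8, 4, 2, 1, 0.5 µg/mL. Chloromycin and norfloxacin as reference drugs; DMSO with inoculum, no drug, as solvent control. Incubation 37 °C for 24 h. Growth read visually and spectrophotometrically. MIC is the lowest concentration completely inhibiting growth; triplicate.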

Another assay has as its system Pichia norvegensis. Nature of the assay: Antifungal activity against Candida mycoderma after 24 hrs by NCCLS two fold broth microdilution method. It is filed as functional.
For assay [2], the system named is Staphylococcus aureus. In words: Antibacterial activity against Staphylococcus aureus ATCC 25923 after 24 hrs by NCCLS two fold broth microdilution method. The class given is functional. To be noted: ATCC 25923, 24 h. The essentials: as §2
The next assay concerns Escherichia coli. In words: Antibacterial activity against Escherichia coli ATCC 8099 after 24 hrs by NCCLS two fold broth microdilution method. The class given is functional. The following applies: ATCC 8099, 24 h. The essentials:
as §3

For the next assay, the system named is Bacillus subtilis. In words: Antibacterial activity against Bacillus subtilis ATCC 21216 after 24 hrs by NCCLS two fold broth microdilution method. It is filed as functional. To be noted: ATCC 21216, 24 h. The essentials: as §2
Another assay deals with Candida albicans. Nature of the assay: Antifungal activity against Candida albicans ATCC 76615 after 24 hrs by NCCLS two fold broth microdilution method. The class given is functional. The following applies: ATCC 76615, 24 h. The essentials:
as §1

A further assay relates to Cyberlindnera jadinii. Nature of the assay: Antifungal activity against Candida utilis after 24 hrs by NCCLS two fold broth microdilution method. It is filed as functional. The following applies: Williopsis jadinii. The method in brief: as §1
The subject of another assay is Aspergillus flavus. Nature of the assay: Antifungal activity against Aspergillus flavus after 24 hrs by NCCLS two fold broth microdilution method. The class given is functional. The essentials: as §1

Usually MIC stands for the lowest concentration found to suppress growth. Read a high MIC as a need for much substance. In the case of `CCCCCn1c(CS(=O)(=O)c2ccc(NC(C)=O)cc2)nc2ccccc21`, the MIC was determined as 64 µg/mL (≈ 160 µM) with Saccharomyces cerevisiae; 128 µg/mL (≈ 320 µM) in the assay on Staphylococcus aureus [1]; 32 µg/mL (≈ 80.1 µM) with Micrococcus luteus; 256 µg/mL (≈ 641 µM) in the assay with Bacillus; 4 µg/mL (≈ 10 µM) against Pseudomonas aeruginosa; 32 µg/mL (≈ 80.1 µM) in the assay on Salmonella typhi. The MIC against Pichia norvegensis stood at 16 µg/mL (≈ 40 µM); in the assay on Staphylococcus aureus [2], 32 µg/mL (≈ 80.1 µM); in the assay with Escherichia coli it was 256 µg/mL (≈ 641 µM); against Bacillus subtilis it was 64 µg/mL (≈ 160 µM); in the assay on Candida albicans, 256 µg/mL (≈ 641 µM); against Cyberlindnera jadinii, 32 µg/mL (≈ 80.1 µM). The compound further gave an MIC against Aspergillus flavus of 32 µg/mL (≈ 80.1 µM).

`Nc1ccc(S(=O)(=O)Cc2nc3ccccc3n2Cc2ccc(Cl)cc2Cl)cc1`: the MIC against Saccharomyces cerevisiae was 256 µg/mL (≈ 574 µM); against Staphylococcus aureus [1] it was 128 µg/mL (≈ 287 µM); in the assay with Micrococcus luteus, 64 µg/mL (≈ 143 µM); with Bacillus, 128 µg/mL (≈ 287 µM); in the assay on Pseudomonas aeruginosa it was 32 µg/mL (≈ 71.7 µM); against Salmonella typhi it was 128 µg/mL (≈ 287 µM). The MIC was determined as 512 µg/mL (≈ 1150 µM) against Pichia norvegensis; 8 µg/mL (≈ 17.9 µM) against Staphylococcus aureus [2]; 16 µg/mL (≈ 35.8 µM) with Escherichia coli; 32 µg/mL (≈ 71.7 µM) in the assay on Bacillus subtilis; 16 µg/mL (≈ 35.8 µM) against Candida albicans; 2 µg/mL (≈ 4.48 µM) in the assay with Cyberlindnera jadinii. Besides, the MIC in the assay on Aspergillus flavus was determined as 4 µg/mL (≈ 8.96 µM).

Consider `CCCCCCCCCCn1c(CS(=O)(=O)c2ccc(N)cc2)nc2ccccc21`, for which the MIC against Saccharomyces cerevisiae, against Staphylococcus aureus [1], against Micrococcus luteus, in the assay on Bacillus, against Pseudomonas aeruginosa and with Salmonella typhi was 512 µg/mL (≈ 1200 µM) each time. The MIC with Pichia norvegensis was 512 µg/mL (≈ 1200 µM); with Staphylococcus aureus [2] it was 512 µg/mL (≈ 1200 µM); in the assay on Escherichia coli, 512 µg/mL (≈ 1200 µM); in the assay on Bacillus subtilis it was 512 µg/mL (≈ 1200 µM); against Candida albicans, 512 µg/mL (≈ 1200 µM); against Cyberlindnera jadinii, 8 µg/mL (≈ 18.7 µM). Moreover, the MIC in the assay on Aspergillus flavus is 512 µg/mL (≈ 1200 µM).

On to `CC(=O)Nc1ccc(S(=O)(=O)Cc2nc3ccccc3n2Cc2ccc(Cl)cc2)cc1`, for which the MIC amounted to 64 µg/mL (≈ 141 µM) with Saccharomyces cerevisiae; 512 µg/mL (≈ 1130 µM) with Staphylococcus aureus [1]; 128 µg/mL (≈ 282 µM) in the assay with Micrococcus luteus; 256 µg/mL (≈ 564 µM) against Bacillus; 512 µg/mL (≈ 1130 µM) in the assay with Pseudomonas aeruginosa; 64 µg/mL (≈ 141 µM) with Salmonella typhi. Besides, the MIC in the assay on Pichia norvegensis came out at 32 µg/mL (≈ 70.5 µM); against Staphylococcus aureus [2] it was 512 µg/mL (≈ 1130 µM); in the assay on Escherichia coli it was 128 µg/mL (≈ 282 µM); with Bacillus subtilis, 256 µg/mL (≈ 564 µM); in the assay with Candida albicans, 128 µg/mL (≈ 282 µM); against Cyberlindnera jadinii, 512 µg/mL (≈ 1130 µM). The same compound returned a minimum inhibitory concentration (MIC) against Aspergillus flavus of 512 µg/mL (≈ 1130 µM).

`Nc1ccc(S(=O)(=O)Cc2nc3ccccc3n2Cc2cccc(Cl)c2)cc1`: the MIC in the assay on Saccharomyces cerevisiae amounted to 256 µg/mL (≈ 621 µM); against Staphylococcus aureus [1], 512 µg/mL (≈ 1240 µM); against Micrococcus luteus it was 256 µg/mL (≈ 621 µM); against Bacillus it was 256 µg/mL (≈ 621 µM); in the assay on Pseudomonas aeruginosa it was 256 µg/mL (≈ 621 µM); against Salmonella typhi it was 512 µg/mL (≈ 1240 µM). Further, the MIC with Pichia norvegensis amounted to 512 µg/mL (≈ 1240 µM); in the assay with Staphylococcus aureus [2], 32 µg/mL (≈ 77.7 µM); in the assay with Escherichia coli it was 32 µg/mL (≈ 77.7 µM); with Bacillus subtilis, 512 µg/mL (≈ 1240 µM); with Candida albicans, 512 µg/mL (≈ 1240 µM); with Cyberlindnera jadinii, 512 µg/mL (≈ 1240 µM). The lowest concentration to inhibit growth against Aspergillus flavus (MIC) was 16 µg/mL (≈ 38.8 µM).

For `CCn1c(CS(=O)(=O)c2ccc(N)cc2)nc2ccccc21`, the MIC against Saccharomyces cerevisiae is 512 µg/mL (≈ 1620 µM); in the assay on Staphylococcus aureus [1] it was 128 µg/mL (≈ 406 µM); against Micrococcus luteus, 128 µg/mL (≈ 406 µM); in the assay with Bacillus it was 64 µg/mL (≈ 203 µM); with Pseudomonas aeruginosa, 64 µg/mL (≈ 203 µM); against Salmonella typhi, 128 µg/mL (≈ 406 µM). The MIC against Pichia norvegensis stood at 512 µg/mL (≈ 1620 µM); against Staphylococcus aureus [2], 64 µg/mL (≈ 203 µM); in the assay with Escherichia coli it was 64 µg/mL (≈ 203 µM); with Bacillus subtilis, 64 µg/mL (≈ 203 µM); against Candida albicans, 256 µg/mL (≈ 812 µM); in the assay on Cyberlindnera jadinii, 64 µg/mL (≈ 203 µM). The compound further gave a minimal inhibitory concentration (MIC) against Aspergillus flavus of 32 µg/mL (≈ 101 µM).

Take `CCCn1c(CS(=O)(=O)c2ccc(NC(C)=O)cc2)nc2ccccc21`: the minimum inhibitory concentration (MIC) with Saccharomyces cerevisiae stood at 16 µg/mL (≈ 43.1 µM); against Staphylococcus aureus [1], 64 µg/mL (≈ 172 µM); in the assay with Micrococcus luteus, 256 µg/mL (≈ 689 µM); with Bacillus it was 64 µg/mL (≈ 172 µM); with Pseudomonas aeruginosa, 128 µg/mL (≈ 345 µM); against Salmonella typhi, 32 µg/mL (≈ 86.1 µM). Moreover, the MIC was determined as 16 µg/mL (≈ 43.1 µM) with Pichia norvegensis; 128 µg/mL (≈ 345 µM) with Staphylococcus aureus [2]; 128 µg/mL (≈ 345 µM) in the assay with Escherichia coli; 16 µg/mL (≈ 43.1 µM) in the assay on Bacillus subtilis; 64 µg/mL (≈ 172 µM) in the assay with Candida albicans; 64 µg/mL (≈ 172 µM) against Cyberlindnera jadinii. Besides, the MIC against Aspergillus flavus was 128 µg/mL (≈ 345 µM).

These data come from ChEMBL document CHEMBL4138085, “Design, synthesis and antimicrobial evaluation of novel benzimidazole-incorporated sulfonamide analogues” (Eur J Med Chem, 2017).
